Experimental data from the EternaBench riboswitch data.

Test system: MS2 coat protein
Test: apparent Kd, MS2 coat protein; higher = weaker binding; RNA-MaP array; FMN 200 µM where present
How it was run: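 The apparent Kd is reported as the median of filtered per-cluster binding-curve fits. To get these curves, designs transcribed by stalled E. coli RNA polymerase on Illumina sequencing-chip clusters were titrated with SNAP-549-labelled MS2 coat protein from 0.7 or 1.5 nM, doubling to 3 µM. Titrations were run without and then with constant ligand in 100 mM Tris-HCl pH 7.5, 80 mM KCl, 4 mM MgCl2, BSA, DTT, yeast tRNA and Tween-20, and green signal was normalised to red-channel RNA signal and control-cluster median Fmax.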

[1] = designed as: OFF switch for flavin mononucleotide, no ligand
[2] = ligand present: flavin mononucleotide, designed as: OFF switch for flavin mononucleotide
[3] = designed as: ON switch for flavin mononucleotide, no ligand
[4] = ligand present: flavin mononucleotide, designed as: ON switch for flavin mononucleotide

| Sequence | apparent Kd [1] | apparent Kd [2] | apparent Kd [3] | apparent Kd [4] |
| --- | --- | --- | --- | --- |
| CUCAUGAGAGGAUAUACAUGAGGAUCACCCAUGUUCUUAUCUCGUCGGGCUCCAUUACGUAGAAGGCUCAUUUG | 29.4 nM | 46.9 nM | – | – |
| CUCAUGUAAGGAUAUCUACGCGCUAAGGUGCGUCUAUCACAAGAGAAGGUACAUGAGGAUCACCCAUGUAAAGA | 103 nM | 127 nM | – | – |
| CUCAUGUAAGGAUAUGACUACAUAAAAAAAAAAAAAUGUAGUCAGAAGGUACAUGAGGAUCACCCAUGUACAAA | 53.7 nM | 35 nM | – | – |
| CUCAUGUGAGGAUAUGUGAUCAACCUUCUAUAUAGAUGAUGACAGAAGGCACAUGAGGAUCACCCAUGUAGAUC | 65.5 nM | 20.1 nM | – | – |
| CUCCGGCAAGGAUAUGCGUCUUCUCCCAUGAAACAAAAUAAACAUGAGGAUCACCCAUGUAGAAGGUGCAGGAC | 33.1 nM | 28.6 nM | – | – |
| CUCGUGUUAGGAUAUCGUGGCUGGGCUGGGACGUCCGAUGGCGAGAAGGGACAUGAGGAUCACCCAUGUAAAAC | 28.6 nM | 27.6 nM | – | – |
| CUCUUGUAAGGAUAUGACUACAUAAAAAAAAAAAAAUGUAGUCAGAAGGUACAUGAGGAUCACCCAUGUACUAA | 20.9 nM | 22.1 nM | – | – |
| CUCUUGUUAGGAUAUCAAACCGGCGGCGGAGCCGCCGGUAGUGAGAAGGGACAUGAGGAUCACCCAUGUAAGAA | 90.1 nM | 198 nM | – | – |
| CUGAGGUCAGGAUAUGCAUGGCGGGACUUGCGUCGUGGCGUGGAGAAGGGACAUGAGGAUCACCCAUGUGGAGU | 79 nM | 54.2 nM | – | – |
| CUGAUGUGAGGAUAUCGGGCUACAGCCCUGCUGCUAGCAAACGAGAAGGCACAUGAGGAUCACCCAUGUGAUAG | 21.6 nM | 24.3 nM | – | – |
| CUGAUGUGAGGAUAUCUACGCCAUGUCUUUGACAUGGCGCAAGAGAAGGCACAUGAGGAUCACCCAUGUUCUUC | 62.9 nM | 723 nM | – | – |
| CUGAUGUGAGGAUAUGUGAUCUGCCUUCUAUGUAGAUGAUCACAGAAGGCACAUGAGGAUCACCCAUGUAGAUC | 85.9 nM | 94.3 nM | – | – |
| CUGAUGUUAGGAUAUCAGGCUGUGCGCGAAAACGGGCGGCAUGAGAAGGAACAUGAGGAUCACCCAUGUGACGG | 47.3 nM | 124 nM | – | – |
| CUGAUGUUAGGAUAUCAGGUUGCGCGCGAAGGCACGCAGCAUGAGAAGGAACAUGAGGAUCACCCAUGUGACGA | 40.6 nM | 132 nM | – | – |
| CUGCAGUAAGGAUAUACAUGAGGAUCACCCAUGUAGCAACUUACAUAACGAAACGCAUGUAGAAGGUACCAGAU | 14 nM | 15.4 nM | – | – |
| CUGCGGUAGGAGAAGGACGGCGGGUUAUUUUCGUACAUGAGGAUCACCCAUGUAGGAUAUCCUACCUCAGGCGGCCUACUACAG | 19.9 nM | 30 nM | – | – |
| CUGGGCGGUUUGCCCACACUGUCACAGGAUAUGCCCAAAACAUGAGGAUCACCCAUGUCAAAUACGCAGAAGGGUGAUCGGAAC | – | – | 107 nM | 62.5 nM |
| CUGGUGUGAGGAUAUCAGGACACGCCCGAGGGCGUGUCAAAUGAGAAGGCACAUGAGGAUCACCCAUGUGGGAC | 42.3 nM | 99.6 nM | – | – |
| CUGGUGUGAGGAUAUCAGGACACGUACGCGGGCAUGUCAAAUGAGAAGGCACAUGAGGAUCACCCAUGUGGGAC | 29.7 nM | 41.6 nM | – | – |
| CUGGUGUGAGGAUAUCAGGGCACGCCCAAGGGCGUACCAAAUGAGAAGGCACAUGAGGAUCACCCAUGUGGGAC | 36.5 nM | 160 nM | – | – |
| CUGUGAGGGAUCCAGAAUUACAACAUGAGGAUCACCCAUGUACAGGAUAUAGGGUUGAUAGGCGCCUAGAAGGGUAUGAUCACG | 632 nM | 584 nM | – | – |
| CUGUGUGACCGAGGAUAUAGACAUGAGGAUCACCCAUGUACGCCCAUCCAUGAAAGGUCCGUCGUCUAGAAGGCGGAGGCAAUG | 11.2 nM | 23.4 nM | – | – |

| Sequence | apparent Kd [1] | apparent Kd [2] | apparent Kd [3] | apparent Kd [4] |
| --- | --- | --- | --- | --- |
| CUUAAGGCAGGAUAUGCUUUUUGUGACAUGAGGAUCACCCAUGUGAUGCAGUUUGGGUGUGCAGAAGGGCCUGAGU | 364 nM | 172 nM | – | – |
| CUUAGACAUGAGGAUCACCCAUGUGAGGAUAUGAUGCAGCAGUGGUCUACGCUGUGCAUCAGAAGGCACAUAUG | 120 nM | 155 nM | – | – |
| CUUAGACAUGAGGAUCACCCAUGUGAGGAUAUGAUGCGAAUAAAGAAAGAAGAAAGCAUCAGAAGGCACAUAUG | 115 nM | 349 nM | – | – |
| CUUAGUUUGUAGAAGGGUGACAUGAGGAUCACCCAUGUGCGUCUCCUGAAAGACCAGGGUACGCCACAGGAUAUACAAAGUAAG | – | – | 42.7 nM | 47.7 nM |
| CUUAUAAUUGAAGGAUAUCUAUAUCCAACAUGAGGAUCACCCAUGUUGAGGAUCACCCAUGUAAAGGAGAAGGUUAAUUAUAAG | – | – | 104 nM | 22.7 nM |
| CUUAUGUGAGGAUAUCAGUAGUGAUACGAUAGUAUUACUGCUGAGAAGGUACAUGAGGAUCACCCAUGUUCCUC | 17.1 nM | 20.4 nM | – | – |
| CUUCAGUCACAGGAUAUGCUCAUCUAAUGAUGAGCAGAAGGGUGAACAUGAGGAUCACCCAUGUUUACGGUGGU | 621 nM | 487 nM | – | – |
| CUUCGUAUAGAGGAUAUAGGUUACUGCGGUAUCCUAGAAGGCUGUACAUGAGGAUCACCCAUGUACUUCAGAUC | 13.9 nM | 18.2 nM | – | – |
| CUUCUCGUUGUGAGGAUAUCGUUUUCGUCUCGGAUCGAGAAGGCACAUGAGGAUCACCCAUGUUUGUUGUGGUU | 115 nM | 103 nM | – | – |
| CUUCUGUCAGGAUAUGCGAAUCGGCACUGGGUCAGUGGCGAGCAGAAGGGACAUGAGGAUCACCCAUGUAAAGU | 32.8 nM | 131 nM | – | – |
| CUUCUGUGAGGAUAUUAGUAGUAAAUAAAUAAAAUUAUUACUGAGAAGGCACAUGAGGAUCACCCAUGUUCCUC | 35.1 nM | 392 nM | – | – |
| CUUGUGUGAGGAUAUCAGUAGUAGUACGAUAGUAUUACUGCUGAGAAGGCACAUGAGGAUCACCCAUGUUCUUC | 28.1 nM | 24.1 nM | – | – |
| CUUUAGUGAGGAUAUCGGUAGUAAUACAAUAGUAUUACUACUGAGAAGGCACAUGAGGAUCACCCAUGUUCCUC | 29.9 nM | 233 nM | – | – |
| CUUUGGUCAGGAUAUGGUGGGCUGGUCGCGCGGCCGGGUGGCCAGAAGGGACAUGAGGAUCACCCAUGUACGGC | 35.5 nM | 59.7 nM | – | – |
| CUUUUGGCAGGAUAUGCUUUUUUUGACAUGAGGAUCACCCAUGUGAUGCAGUUUGGGUUUGCAGAAGGGCCUGAGU | 98.1 nM | 131 nM | – | – |
| CUUUUGUGAGGAUAUCAGUAGUAAAAAAAUAAAAUUACUACUGAGAAGGCACAUGAGGAUCACCCAUGUUCCUU | 26.8 nM | 31.6 nM | – | – |
| CUUUUGUGAGGAUAUCAGUAGUAAAAAAAUAAAAUUACUUCUGAGAAGGCACAUGAGGAUCACCCAUGUUCCUC | 39.5 nM | 333 nM | – | – |
| CUUUUGUGAGGAUAUCAGUAGUAAAAAAAUAAAAUUAUUACUGAGAAGGCACAUGAGGAUCACCCAUGUUCCUC | 34 nM | 196 nM | – | – |
| CUUUUGUGAGGAUAUUAGUAGUAAAUAAAUAAAAUUACUACUGAGAAGGUACAUGAGGAUCACCCAUGUUCCUC | 14.8 nM | 19.3 nM | – | – |
| CUUUUGUGAGGAUAUUAGUAGUAAAUAAAUAAAAUUACUACUUAGAAGGCACAUGAGGAUCACCCAUGUUCCUC | 26.9 nM | 219 nM | – | – |
| CUUUUGUGAGGAUAUUAGUAGUAAAUAAUUAAAAUUACUACUGAGAAGGCACAUGAGGAUCACCCAUGUUCCUC | 33.2 nM | 344 nM | – | – |
| CUUUUGUGAGGAUAUUAGUAGUAUAUAAAUAAAAUUACUACUGAGAAGGCACAUGAGGAUCACCCAUGUUCCUC | 32.7 nM | 124 nM | – | – |
